Laboratory results as given in ChEMBL document CHEMBL4477177, “Antituberculosis Activity of a Naturally Occurring Flavonoid, Isorhamnetin” (J Nat Prod, 2016).
Values after ≈ are worked out from the molar mass of the structure shown. Active and inactive are the calls of the source. The calls are words filed in the database; no cut-off is given here.

Experiments:
[1] = target: Mitogen-activated protein kinase 3 (Homo sapiens) (UniProt P27361); test: Binding affinity to human ERK1 expressed in Escherichia coli BL21 by fluorescence quenching based spectrofluorometric analysis
Mitogen-activated protein kinase 3 (Homo sapiens), sequence (P27361 whole entry): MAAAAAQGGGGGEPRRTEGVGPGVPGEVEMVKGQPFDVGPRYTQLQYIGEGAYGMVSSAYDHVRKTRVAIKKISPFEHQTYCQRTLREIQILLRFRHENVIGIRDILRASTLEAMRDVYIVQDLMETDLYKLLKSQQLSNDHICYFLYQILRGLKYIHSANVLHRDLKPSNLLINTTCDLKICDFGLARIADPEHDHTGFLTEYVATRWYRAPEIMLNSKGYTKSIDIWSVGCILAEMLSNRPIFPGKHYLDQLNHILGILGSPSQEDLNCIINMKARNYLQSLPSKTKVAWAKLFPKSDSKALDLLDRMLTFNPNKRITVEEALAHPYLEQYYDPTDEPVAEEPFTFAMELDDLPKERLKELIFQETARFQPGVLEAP
Procedure, shortened: (§1)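 C-terminally His6-tagged ERK1 or p38 MAPK expressed in E. coli and purified. Protein at 10 μM in 50 mM sodium phosphate, 100 mM NaCl, pH 8.0, titrated with ligand to 1:10 protein:ligand. Excitation 290 nm, emission 290–500 nm. Binding constant K derived from fluorescence quenching.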

[2] = test system: Mycobacterium tuberculosis; test: Antitubercular activity against Mycobacterium tuberculosis H37Rv ATCC 27294 incubated for 7 days by resazurin assay; format: functional; conditions: H37Rv ATCC 27294, 168 h
[3] = target: MAP kinase p38 (Homo sapiens) (UniProt O15264+Q15759+Q16539+P53778); test: Binding affinity to human C-terminally His-tagged p38 expressed in Escherichia coli BL21 by fluorescence quenching based spectrofluorometric analysis; procedure, shortened: as §1
[4] = Lipophilicity, logP of the compound; format: physicochemical; conditions: octanol/water
[5] = Cytotoxicity against mouse NIH/3T3 cells assessed as cell survival rate at 16 uM after 24 hrs by MTT assay; format: cell-based, NIH3T3; conditions: read-out: Survival
Procedure, shortened: (§2)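 Cells treated for 24 h with test agent (0–400 μM) or rifampicin (0–16 μM), then MTT assay. Survival taken as A570 of treated cells over A570 of untreated cells, as a percentage. Average of triplicates from three independent experiments.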

[6] = Cytotoxicity against human MRC5 cells assessed as cell survival rate at 16 uM after 24 hrs by MTT assay; format: cell-based; conditions: read-out: Survival; procedure, shortened: as §2
[7] = test system: Mycobacterium tuberculosis; test: Antitubercular activity against Mycobacterium tuberculosis H37Rv P887 incubated for 1 to 9 days by inverted microscopic analysis; format: functional
Procedure, shortened: (§3)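 Bacteria immobilised in 0.5% agarose within microfluidic channels of a 96-well chip. Compound (0–632 μM; rifampicin 0–19.4 μM) supplied in Middlebrook 7H9 with 10% OADC and allowed to diffuse in. Incubated at 37 °C; channel boundary imaged by inverted microscopy (40×) at 1, 3, 5, 7 and 9 days. MIC90 taken as lowest concentration giving 90% growth inhibition. Triplicate.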

[8] = test system: Mycobacterium tuberculosis; test: Antitubercular activity against MDR Mycobacterium tuberculosis X23 incubated for 1 to 9 days by inverted microscopic analysis; format: functional
[9] = test system: Mycobacterium tuberculosis; test: Antitubercular activity against XDR Mycobacterium tuberculosis X24 incubated for 1 to 9 days by inverted microscopic analysis; format: functional; procedure, shortened: as §3
[10] = Cytotoxicity against human HaCaT cells assessed as cell survival rate at 16 uM after 24 hrs by MTT assay; format: cell-based; conditions: read-out: Survival; procedure, shortened: as §2
[11] = test system: Mycobacterium tuberculosis; test: Antitubercular activity against XDR Mycobacterium tuberculosis X59 incubated for 1 to 9 days by inverted microscopic analysis; format: functional; procedure, shortened: as §3
[12] = test system: Mycobacterium tuberculosis; test: Antitubercular activity against MDR Mycobacterium tuberculosis M22 incubated for 1 to 9 days by inverted microscopic analysis; format: functional; procedure, shortened: as §3

| Structure (SMILES) | K [1] | MIC [2] [µM] | K [3] | logP [4] | viability at 24 h, 16 µM [5] [%] | viability at 24 h, 16 µM [6] [%] | MIC90 [7] [µM] | MIC90 [8] | MIC90 [9] | viability at 24 h, 16 µM [10] [%] | MIC90 [11] | MIC90 [12] [µM] |
| --- | --- | --- | --- | --- | --- | --- | --- | --- | --- | --- | --- | --- |
| O=c1c(O)c(-c2ccc(O)c(O)c2)oc2cc(O)cc(O)c12 [QUERCETIN] | 5.62 ×10⁵ /M | > 827 | 9.87 ×10⁵ /M | 1.63 |  |  |  |  |  |  |  |  |
| CO[C@H]1/C=C/O[C@@]2(C)Oc3c(C)c(O)c4c(O)c(c(/C=N/N5CCN(C)CC5)c(O)c4c3C2=O)NC(=O)/C(C)=C\C=C\[C@H](C)[C@H](O)[C@@H](C)[C@@H](O)[C@@H](C)[C@H](OC(C)=O)[C@@H]1C [RIFAMPIN] |  |  |  |  | 62 | 53 | 0.61 (≈ 0.502 µg/mL) | inactive | inactive | 55 | inactive |  |
| COc1ccc(-c2oc3cc(O)cc(O)c3c(=O)c2O)cc1O [TAMARIXETIN] | 6.31 ×10⁴ /M |  | 4.64 ×10⁴ /M | 1.86 |  |  | 632 (≈ 200 µg/mL) | 632 µM (≈ 200 µg/mL) | > 632 µM |  | > 632 µM | 632 (≈ 200 µg/mL) |
